Here are results for 6 molecules from ChEMBL document CHEMBL1158682, “Detecting potential teratogenic alkaloids from blue cohosh rhizomes using an in vitro rat embryo culture” (J Nat Prod, 1999).

The nature of data set [1]: Teratogenic activity in rat embryo assessed as incidence of major malformation at 20 ug/mL after 45 hrs relative to control. The format is toxicity. In a few lines:
(§1)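 Time-pregnant rats were euthanized with CO2 on gestation day 9. Embryos were dissected on day 9.5 at stages 11a-11c and cultured in 2.0 mL rat serum plus 0.5 mL Waymouth's MB 752/1 with penicillin-streptomycin. Test material in EtOH-DMSO (1:1) was added at culture start, with a solvent control. Growth, development score and major malformations were assessed after 45 h; controls were pooled across experiments.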

The species entered for data set [2] is Rattus norvegicus. As to the kind of experiment: Effect on growth and morphogenesis of organogenesis-staged rat embryo at 5 ug/mL after 45 hrs relative to control. The format is functional. In a few lines: as §1
A short description of data set [3]: Teratogenic activity in rat embryo assessed as incidence of major malformation at 50 ug/mL after 45 hrs relative to control. Format: toxicity. In a few lines: as §1
Data set [4] can be described thus: Teratogenic activity in rat embryo assessed as incidence of major malformation at 250 ug/mL after 45 hrs relative to control. The format is toxicity. The method in brief: as §1
Data set [5] can be described thus: Binding affinity to nicotinic receptor.
Data set [6] can be described thus: Teratogenic activity in rat embryo assessed as incidence of major malformation at 80 ug/mL after 45 hrs relative to control. The format is toxicity. In a few lines: as §1
The species entered for data set [7] is Rattus norvegicus. As to the kind of experiment: Effect on growth and morphogenesis of organogenesis-staged rat embryo at 20 ug/mL after 45 hrs relative to control. The format is functional. In a few lines:
as §1

Data set [8] is filed under the species Rattus norvegicus. The experiment in a line: Effect on growth and morphogenesis of organogenesis-staged rat embryo at 80 ug/mL after 45 hrs relative to control. The format is functional. In a few lines:
as §1

Data set [9] in a line: Binding affinity to muscarinic acetylcholine receptor.
Data set [10] can be described thus: Teratogenic activity in rat embryo assessed as incidence of major malformation at 5 ug/mL after 45 hrs relative to control. The format is toxicity. In a few lines:
as §1

For data set [11], the species on record is Rattus norvegicus. The experiment in a line: Effect on growth and morphogenesis of organogenesis-staged rat embryo at 250 ug/mL after 45 hrs relative to control. The format is functional. In a few lines: as §1
The species entered for data set [12] is Rattus norvegicus. The experiment in a line: Effect on growth and morphogenesis of organogenesis-staged rat embryo at 1.25 ug/mL after 45 hrs relative to control. The format is functional. The method in brief: (§2)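 Rat whole embryo culture: gestation day 9.5 embryos (stages 11a-11c) dissected from time-pregnant dams. Medium was 2.0 mL rat serum plus 0.5 mL Waymouth's MB 752/1 with penicillin-streptomycin. Test material was dissolved in EtOH-DMSO (1:1) and added at the start of culture; the solvent served as control. After 45 h, a developmental score was assigned and major malformations recorded. Controls were pooled across experiments.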

The nature of data set [13]: Teratogenic activity in rat embryo assessed as incidence of major malformation at 1.25 ug/mL after 45 hrs relative to control. Format: toxicity. The method in brief:
as §1

The species entered for data set [14] is Rattus norvegicus. The experiment in a line: Effect on growth and morphogenesis of organogenesis-staged rat embryo at 0.1 ug/mL after 45 hrs relative to control. Format: functional. In a few lines:
as §2

The nature of data set [15]: Embryotoxicity in rat embryo at 5 ug/mL. The format is toxicity. The method in brief: as §1
Data set [16] in a line: Embryotoxicity in rat embryo at 80 ug/mL. The format is toxicity. In a few lines: as §1
A short description of data set [17]: Embryotoxicity in rat embryo at 20 ug/mL. Format: toxicity. The method in brief:
as §1

A short description of data set [18]: Embryotoxicity in rat embryo at 250 ug/mL. Format: toxicity. In a few lines:
as §1

As usually defined, the IC50 is the concentration needed to halve the response being measured. On to `CN1C[C@@H]2C[C@H](C1)c1cccc(=O)n1C2`, for which the Activity in data set [1] came to 29.8%; in data set [2], 29%; in [3], 26.2%; in data set [4], 22.9%; in data set [6] it was 24%. This molecule also registered an IC50 in data set [5] of 0.05 µM.

`O=C1CCC[C@@H]2[C@@H]3C[C@H](CN12)[C@H]1CCCCN1C3`: the Activity came out at 29.2% in [7], 29.5% in data set [2] and 30.5% in data set [8].

Take `O=c1cccc2n1C[C@H]1C[C@@H]2CN2CCCC[C@H]12` [ANAGYRINE]: the Activity was 26.5% in data set [7]; “Not Active” in [1]; 28.2% in [2]; “Not Active” in [10]; 28.2% in data set [8]; “Active” in data set [4]. Moreover, the Activity was 15.5% in data set [11] and “Not Active” in data set [6]. The results for the IC50 in data set [9] and in [5] were 132 µM and 2100 µM, respectively.

With `COc1ccc2c(c1O)-c1c(O)c(OC)cc3c1[C@H](C2)[N+](C)(C)CC3` [MAGNOFLORINE], the Activity in [7] was 27.8%; in data set [1], “Not Active”; in data set [2], 29%; in data set [10] it was “Not Active”; in data set [8], 28.2%; in data set [12], 28.2%. For the same molecule, the Activity entry in data set [6] and in data set [13] was “Not Active” throughout.

`COc1ccc2c(=O)oc3c(OC)cc(CCN(C)C)c4c(=O)oc1c2c34` [TASPINE]: the Activity in data set [14] was 27.6%; in [15] it was “Toxic”; in [16], “Toxic”; in data set [10], “Not Active”; in data set [12], 27.7%; in data set [17], “Toxic”. In addition, the figures for the Activity entry in data set [18] and in data set [13] were “Toxic” and “Not Active”, respectively.

Consider `CN1CCCCC1CC(=O)c1ccc(O)cc1` (stereo not given) [THALICHROIDINE], for which the Activity was 29.5% in data set [7]; “Not Active” in data set [1]; 30.8% in [2]; “Not Active” in [10]; 29.2% in data set [8].
